Results from ChEMBL document CHEMBL5550188, “Detection of a Mitochondrial Fragmentation and Integrated Stress Response Using the Cell Painting Assay” (2024).
Calls of active or inactive are those of the source. The rule behind the calls is not given here.

How the values were obtained:
U2OS [1] = assay: Effect on oxidative phosphorylation in human U2OS cells at 2 uM incubated for 24 hrs by pathway over-representation analysis; format: functional, cell-based
Summary of the method: (§1)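 U-2OS seeded at 1 × 10⁶ cells in T75 flasks, treated next day for 24 h at 37 °C versus DMSO. Cells were lysed by freeze–thaw, reduced with TCEP at 55 °C, alkylated with iodoacetamide, acetone-precipitated and trypsin-digested. Peptides were TMT-labelled, split into 10 fractions by high-pH C18, then run on nanoHPLC-MS/MS (orbitrap). Biological triplicates, with pathway over-representation analysis.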

U2OS [2] = assay: Effect on glycolysis in human U2OS cells assessed as increase in ECAR level at 2 to 10 uM of acute treatment by Seahorse analysis; format: functional, cell-based; settings: dose 2-10 µM
Summary of the method: (§2)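 Seahorse XFp Mito Stress Test on U-2OS, 2 × 10⁵ cells per well, seeded overnight. Assay medium was pH 7.4 DMEM with 2 mM GlutaMAX, 1 mM pyruvate and 25 mM glucose. For acute runs, compound was injected after 5 baseline reads, then 10 reads. Otherwise cells were pretreated 24 h. Then oligomycin A, FCCP and rotenone/antimycin A were added. OCR/ECAR were background-subtracted and normalized to the last baseline (100%). Mean ± SD, n = 3.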

U2OS [3] = assay: Inhibition of cell confluence in human U2OS cells at 10 uM measured after 48 hrs by PI/caspase-3/7 Green dye based analysis; format: functional
Summary of the method: (§3)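 U-2OS at 5000/well were incubated overnight, then given medium with compound or DMSO plus propidium iodide and CellEvent Caspase-3/7 Green. Cells were imaged hourly for 48 h by live-cell imaging. Phase confluence gave growth; red and green object confluence gave PI-positive cells and caspase-3/7 activity.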

U2OS [4] = assay: Effect on HIF1 signaling in human U2OS cells at 2 uM incubated for 24 hrs by pathway over-representation analysis; format: functional, cell-based; summary of the method: as §1
U2OS [5] = assay: Effect on mitochondrial respiration in human U2OS cells assessed as suppression of OCR level measured after 24 hrs by Seahorse analysis; format: functional, cell-based; summary of the method: as §2
U2OS [6] = assay: Induction of oxidative stress in human U2OS cells assessed as increase in mitochondrial superoxide level at 2 uM incubated for 1 hr by MitoSox Red staining based analysis; format: functional, cell-based
Summary of the method: (§4)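 U-2OS at 15,000/well were preloaded 30 min with 5 μM MitoSOX Red plus Hoechst in plain DMEM. They were then treated 60 min in complete DMEM, fixed in 0.5% paraformaldehyde, and imaged at 10×. Integrated MitoSOX intensity per cell was normalized to DMSO (0%) and 10 μM CDNB (100%). Mean ± SD, n = 3.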

U2OS [7] = assay: Effect on glycolysis in human U2OS cells assessed as increase in ECAR level at highest concentration measured after 24 hrs by Seahorse analysis; format: functional, cell-based; summary of the method: as §2
U2OS [8] = assay: Induction of integrated stress response in human U2OS cells assessed as increase ATF4 mRNA level at 2 uM incubated for 24 hrs by RT-qPCR analysis; format: functional, cell-based
Summary of the method: (§5)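 U-2OS at 1 × 10⁵/well in 6-well plates were grown 24 h to ~80% confluence, then treated 24 h versus DMSO. Total RNA (DNase-treated) was reverse-transcribed and ATF4 measured by SYBR Green qPCR. Expression was calculated by ΔΔCt against GAPDH, with DMSO set to 100%. Mean ± SD, n = 3.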

HEK-293T [9] = assay: Upregulation of HIF1 level in HEK293T cells transfected with HIF1/luc at 2 uM incubated for 24 hrs by Renilla luciferase base assay; format: functional, cell-based; settings: Homo sapiens
Summary of the method: (§6)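 HEK293T were co-transfected (Lipofectamine 2000) with a PGK1-HRE-driven destabilized firefly luciferase reporter and constitutive TK-Renilla. Cells were seeded at 2.5 × 10⁴/well, then treated 24 h the next day, with 100 μM CoCl₂ and 10 μM ML228 as controls. Dual-Glo readout: firefly was normalized to Renilla and expressed as fold induction over DMSO.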

U2OS [10] = assay: Effect on mitochondrial membrane potential in human U2OS cells at 2 uM incubated for 24 hrs by TRME staining based analysis; format: functional, cell-based
Summary of the method: (§7)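 U-2OS (5 × 10³/well) were treated 24 h, then given 20 μM FCCP or 0.5% DMSO controls for 10 min. Cells were stained 30 min at 37 °C with 1 μM TMRE plus Hoechst-33342 in complete DMEM, washed, and imaged live in 0.2% BSA/PBS at 10× (TMRE ex/em 549/575 nm).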

U2OS [11] = assay: Effect on mitochondrial respiration in human U2OS cells assessed as suppression of OCR level at 2 to 10 uM of acute treatment by Seahorse analysis; format: functional, cell-based; settings: dose 2-10 µM; summary of the method: as §2
U2OS [12] = assay: Effect on mitochondrial dysfunction in human U2OS cells at 2 uM incubated for 24 hrs by pathway over-representation analysis; format: functional, cell-based; summary of the method: as §1
U2OS [13] = assay: Induction of mitochondrial network fragmentation in human U2OS cells at 2 uM incubated for 24 hrs by CellLight Mitochondria-GFP assay; format: functional, cell-based
Summary of the method: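 U-2OS were transduced with CellLight Mitochondria-GFP BacMam 2.0 one day before treatment. 3000 cells/well were seeded in chamber slides. After compound addition, live cells were imaged by confocal microscopy (488/555 nm) continuously over 24 h at 37 °C, 5% CO₂.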

U2OS [14] = assay: Inhibition of cell confluence in human U2OS cells at 2 uM measured after 48 hrs by PI/caspase-3/7 Green dye based analysis; format: functional; summary of the method: as §3
U2OS [15] = assay: Induction of mitochondrial fragmentation in human U2OS cells assessed as puncta-like staining at 2 uM incubated for 20 hrs by Mito Tracker Deep Red dye based CPA assay; format: functional, cell-based
Summary of the method: (§8)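 Cell Painting: U-2OS were seeded at 1600 cells/well, then dosed 4 h later for 20 h at 37 °C against a matched-% DMSO control. Live cells were stained 30 min with 100 nM MitoTracker Deep Red, then fixed in 3.7% formaldehyde and permeabilized with 0.1% Triton X-100. They were co-stained with phalloidin, concanavalin A, Hoechst, WGA and SYTO 14. Imaging was high-content, run as triplicate plates; features are Z-scores versus DMSO median/MAD.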

U2OS [16] = assay: Effect on mitochondrial respiration in human U2OS cells assessed as suppression of OCR level at 10 uM measured after 24 hrs by Seahorse analysis relative to control; format: functional; summary of the method: as §2
U2OS [17] = assay: Induction of integrated stress response in human U2OS cells assessed as increase ATF4 level at 2 uM incubated for 24 hrs by Western blot analysis; format: functional, cell-based
Summary of the method: (§9)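 U-2OS grown to 80% confluence in 6-well plates were treated 24 h at 37 °C versus DMSO. ATF4 was detected by immunoblotting, with vinculin as reference protein.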

U2OS [18] = assay: Effect on mitochondrial dysfunction in human U2OS cells at 30 uM incubated for 24 hrs by pathway over-representation analysis; format: functional, cell-based; summary of the method: as §1
HEK-293T [19] = assay: Upregulation of HIF1 level in HEK293T cells transfected with HIF1/luc at 30 uM incubated for 24 hrs by Renilla luciferase base assay; format: functional, cell-based; settings: Homo sapiens; summary of the method: as §6
U2OS [20] = assay: Effect on oxidative phosphorylation in human U2OS cells at 30 uM incubated for 24 hrs by pathway over-representation analysis; format: functional, cell-based; summary of the method: as §1
U2OS [21] = assay: Induction of mitochondrial fragmentation in human U2OS cells assessed as puncta-like staining at 30 uM incubated for 20 hrs by Mito Tracker Deep Red dye based CPA assay; format: functional, cell-based; summary of the method: as §8
U2OS [22] = assay: Induction of integrated stress response in human U2OS cells assessed as increase ATF4 mRNA level at 30 uM incubated for 24 hrs by RT-qPCR analysis; format: functional, cell-based; summary of the method: as §5
U2OS [23] = assay: Effect on mitochondrial respiration in human U2OS cells assessed as suppression of OCR level at 10 to 30 uM of acute treatment by Seahorse analysis; format: functional, cell-based; settings: dose 10-30 µM; summary of the method: as §2
U2OS [24] = assay: Induction of integrated stress response in human U2OS cells assessed as increase ATF4 level at 30 uM incubated for 24 hrs by Western blot analysis; format: functional, cell-based; summary of the method: as §9
U2OS [25] = assay: Effect on mitochondrial respiration in human U2OS cells assessed as suppression of OCR level at 10 to 30 uM measured after 24 hrs by Seahorse analysis; format: functional, cell-based; settings: dose 10-30 µM; summary of the method: as §2
U2OS [26] = assay: Effect on glycolysis in human U2OS cells assessed as increase in ECAR level at 10 to 30 uM of acute treatment by Seahorse analysis; format: functional, cell-based; settings: dose 10-30 µM; summary of the method: as §2
U2OS [27] = assay: Induction of oxidative stress in human U2OS cells assessed as increase in mitochondrial superoxide level at 30 uM incubated for 1 hr by MitoSox Red staining based analysis; format: functional, cell-based; summary of the method: as §4
U2OS [28] = assay: Effect on mitochondrial membrane potential in human U2OS cells at 30 uM incubated for 24 hrs by TRME staining based analysis; format: functional, cell-based; summary of the method: as §7
U2OS [29] = assay: Inhibition of cell confluence in human U2OS cells at 10 to 50 uM measured after 48 hrs by PI/caspase-3/7 Green dye based analysis; format: functional; settings: dose 10-50 µM; summary of the method: as §3
U2OS [30] = assay: Effect on HIF1 signaling in human U2OS cells at 30 uM incubated for 24 hrs by pathway over-representation analysis; format: functional, cell-based; summary of the method: as §1

CCOC(=O)CCNc1cc(N2CCc3ccccc3CC2)nc(-c2ccccn2)n1
Activity (U2OS [1]): Active
Activity (U2OS [2]): inactive
inhibition (U2OS [3]): Active
Activity (U2OS [4]): inactive
Activity (U2OS [5]): Dose-Dependent Effect
Activity (U2OS [6]): Active
Activity (U2OS [7]): Active
Activity (U2OS [8]): Active
Activity (HEK-293T [9]): Active
Activity (U2OS [10]): inactive
Activity (U2OS [11]): inactive
Activity (U2OS [12]): Active
Activity (U2OS [13]): Active
inhibition (U2OS [14]): inactive
Activity (U2OS [15]): Active
Activity (U2OS [16]): ~100%
Activity (U2OS [17]): Active

Cc1cccc(-c2[nH]c(C(C)(C)C)nc2-c2ccc3nccnc3c2)n1
Activity (U2OS [18]): Active
Activity (HEK-293T [19]): Active
Activity (U2OS [7]): Active
Activity (U2OS [20]): Active
Activity (U2OS [21]): Active
Activity (U2OS [22]): Active
Activity (U2OS [23]): inactive
Activity (U2OS [24]): Active
Activity (U2OS [25]): Active
Activity (U2OS [26]): inactive
Activity (U2OS [27]): Active
Activity (U2OS [28]): inactive
inhibition (U2OS [29]): inactive
Activity (U2OS [30]): inactive
